Laboratory results taken from ChEMBL document CHEMBL1145336, “1-aryl-3-(4-pyridine-2-ylpiperazin-1-yl)propan-1-one oximes as potent dopamine D4 receptor agonists for the treatment of erectile dysfunction” (J Med Chem, 2006).
pEC50, pIC50, pKi: −log10 of the molar value. Active and inactive are the calls of the source. No cut-off for these calls is given here.

Assays:
[1] = biological target: T1, D(2) dopamine receptor (Homo sapiens, UniProt P14416); assay: Displacement of [125I]PIPAT from human recombinant D2L receptor expressed in HEK293 cells
[2] = tested on: Rattus norvegicus; assay: Activity against penile erection in Wistar rat at 0.3 umol/kg, sc; type: functional
Outline: (§1)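 Male Wistar rats, dosed subcutaneously, were weighed and adapted to a red-lit testing room for 60 min; experiments ran between 9:00 a.m. and 3:00 p.m. Erections were counted by direct observation for 60 min after dosing. The share of animals with one or more erections was reported as incidence (percent), n = 8-30 rats.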

[3] = biological target: T2, D(4) dopamine receptor (Homo sapiens, UniProt P21917); assay: Activity at human recombinant D4.4 receptor expressed in HEK293 cells by FLIPR assay; type: functional, cell-based
T2 sequence (P21917 whole entry): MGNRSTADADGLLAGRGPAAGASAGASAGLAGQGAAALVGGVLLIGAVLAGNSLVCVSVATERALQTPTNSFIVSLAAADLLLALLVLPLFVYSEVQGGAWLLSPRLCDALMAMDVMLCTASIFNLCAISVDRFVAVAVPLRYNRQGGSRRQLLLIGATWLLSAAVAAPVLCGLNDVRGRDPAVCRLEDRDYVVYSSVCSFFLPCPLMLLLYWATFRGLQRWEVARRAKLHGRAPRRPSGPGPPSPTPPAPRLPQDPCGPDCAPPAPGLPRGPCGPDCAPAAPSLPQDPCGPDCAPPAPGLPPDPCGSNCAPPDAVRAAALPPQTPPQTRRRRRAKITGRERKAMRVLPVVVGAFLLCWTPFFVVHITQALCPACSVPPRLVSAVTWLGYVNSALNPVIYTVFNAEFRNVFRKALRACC

[4] = tested on: Rattus norvegicus; assay: Volume of distribution in rat at 1 mg/kg, sc; type: ADME, organism-based; parameters: dose 1 mg/kg, route subcutaneous; details: in vivo
Outline: (§2)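 Pharmacokinetics in rat and dog after a 1 mg/kg dose given subcutaneously or orally. Oral bioavailability (F, %), volume of distribution (Vβ, L/kg) and half-life (T1/2, h) were determined.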

[5] = Bioavailability in dog at 1 mg/kg, po; type: ADME, organism-based, Canis lupus familiaris; details: in vivo
Outline: as §2

[6] = biological target: T1, D(2) dopamine receptor; assay: Antagonist activity at human recombinant D2 receptor expressed in HEK293 cells by FLIPR assay; type: functional, cell-based
[7] = Bioavailability in rat at 1 mg/kg, sc; type: ADME, organism-based; details: in vivo
Outline: as §2

[8] = biological target: T2, D(4) dopamine receptor; assay: Displacement of [3H]A-369508 from human recombinant D4.4 receptor expressed in HEK293 cell membrane; type: cell membranes
Outline: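 Competition binding against the D4-selective agonist radioligand [3H]-A-369508, using membranes from HEK-293 cells engineered to express human D4.4. Mean values (SEM, n ≥ 4).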

[9] = Bioavailability in rat at 1 mg/kg, po; type: ADME, organism-based; details: in vivo
Outline: as §2

[10] = tested on: Canis familiaris; assay: Volume of distribution in dog at 1 mg/kg, sc; type: ADME, organism-based, Canis lupus familiaris; parameters: dose 1 mg/kg, route subcutaneous; details: in vivo
Outline: as §2

[11] = Half life in rat at 1 mg/kg, sc; type: ADME, organism-based; parameters: dose 1 mg/kg, route subcutaneous; details: in vivo
Outline: as §2

[12] = biological target: T1, D(2) dopamine receptor; assay: Agonist activity at human recombinant D2 receptor expressed in HEK293 cells by FLIPR assay; type: functional, cell-based
Outline: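 Calcium flux (FLIPR) in HEK-293 cells coexpressing recombinant human D2L with chimeric Gqo5. Efficacy is the maximal response relative to 10 µM dopamine (100%). EC50 is the concentration giving half-maximal stimulation. Values are means (SEM, n ≥ 3).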

[13] = biological target: D(4) dopamine receptor (Homo sapiens) (UniProt P21917); assay: Agonist activity at human recombinant D4.4 receptor expressed in HEK293 cells by FLIPR assay relative to dopamine
[14] = tested on: Rattus norvegicus; assay: Inhibition of (E)-1-(4-chlorophenyl)-3-(4-pyridin-2-ylpiperazin-1-yl)propan-1-one O-methyloxime-induced erectogenic effect in Wistar rat at 10 umol/kg, ip; type: functional, organism-based
[15] = tested on: Rattus norvegicus; assay: Inhibition of (E)-1-(4-chlorophenyl)-3-(4-pyridin-2-ylpiperazin-1-yl)propan-1-one O-methyloxime-induced erectogenic effect in Wistar rat at 3 umol/kg, ip; type: functional, organism-based
[16] = tested on: Mus musculus; assay: Lowering of hypothermia in mouse at 10 umol/kg by Irvin test; type: functional, organism-based
[17] = tested on: Mus musculus; assay: Lowering of ptosis in mouse at 10 umol/kg by Irvin test; type: functional, organism-based
[18] = organism: Canis familiaris; assay: Prolongation of canine cardiac Purkinje fiber repolarization; type: functional, Canis lupus familiaris
[19] = tested on: Mustela putorius furo; assay: Emetic activity in ferret at 0.03 to 3 umol/kg, sc; type: functional, organism-based
[20] = tested on: Mus musculus; assay: Lowering of hypoactivity in mouse at 10 umol/kg by Irvin test; type: functional, organism-based
[21] = Half life in dog at 1 mg/kg, po; type: ADME, organism-based, Canis lupus familiaris; parameters: dose 1 mg/kg, route oral; details: in vivo
Outline: as §2

[22] = tested on: Mus musculus; assay: Lowering of piloerection in mouse at 10 umol/kg by Irvin test; type: functional, organism-based
[23] = Half life in rat at 1 mg/kg, po; type: ADME, organism-based; parameters: dose 1 mg/kg, route oral; details: in vivo
Outline: as §2

[24] = tested on: Rattus norvegicus; assay: Activity against penile erection in Wistar rat at 0.03 umol/kg, sc; type: functional
Outline: as §1

[25] = tested on: Rattus norvegicus; assay: Inhibition of (E)-1-(4-chlorophenyl)-3-(4-pyridin-2-ylpiperazin-1-yl)propan-1-one O-methyloxime-induced erectogenic effect in Wistar rat at 1 umol/kg, ip; type: functional, organism-based
[26] = tested on: Rattus norvegicus; assay: Activity against penile erection in Wistar rat at 1.0 umol/kg, sc; type: functional
Outline: as §1

T1 sequence (P14416 whole entry): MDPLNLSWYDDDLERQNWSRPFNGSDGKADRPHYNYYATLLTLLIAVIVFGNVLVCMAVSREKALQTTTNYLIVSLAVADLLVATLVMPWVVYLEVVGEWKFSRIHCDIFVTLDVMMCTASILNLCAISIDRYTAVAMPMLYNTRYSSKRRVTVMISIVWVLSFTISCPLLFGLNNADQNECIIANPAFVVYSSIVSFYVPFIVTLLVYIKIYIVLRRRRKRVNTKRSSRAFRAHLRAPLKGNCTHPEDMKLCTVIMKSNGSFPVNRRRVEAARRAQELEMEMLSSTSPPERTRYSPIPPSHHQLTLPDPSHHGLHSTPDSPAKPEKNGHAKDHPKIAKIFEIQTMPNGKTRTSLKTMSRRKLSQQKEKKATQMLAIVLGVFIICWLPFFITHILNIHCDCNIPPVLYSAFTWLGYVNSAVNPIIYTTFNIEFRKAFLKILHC

SMILES	pKi [1]	pEC50 [3]	Vbeta [4]	bioavailability [5]	pIC50 [6]	pKi [8]	bioavailability [9]	Vbeta [10]	pEC50 [12]	also measured
O/N=C(\CCN1CCN(c2ccccn2)CC1)c1ccccc1	6.59	8.36	1 L/kg	0%	< 5.00	7.60	0%	1.8 L/kg	< 5.00	Activity [2]: 60%; bioavailability [7]: 68.1%; half-life [11]: 0.8 h
CO/N=C(/CCCN1CCN(c2ccccn2)CC1)c1ccc(F)cc1		7.47			< 5.00				6.44	Efficacy [13]: 65%
O=c1[nH]c2ccccc2n1CCCN1CCC(n2c(=O)[nH]c3cc(Cl)ccc32)CC1										Activity [14]: inactive
CN1CCN(C2=Nc3cc(Cl)ccc3Nc3ccccc32)CC1										Activity [15]: Active
CO/N=C(\CCN1CCN(c2ccccn2)CC1)c1ccc(Cl)cc1	7.20	7.42	4.3 L/kg	39.8%	< 5.00	7.42	16.3%	4.8 L/kg	< 5.00	Activity [16]: Active; Activity [17]: Active; Activity [18]: 14.7%; Activity [19]: inactive; Activity [20]: Active; half-life [21]: 6.2 h; Activity [22]: Active; half-life [23]: 2.3 h; bioavailability [7]: 94.8%; Activity [24]: 85%; half-life [11]: 1.9 h
O=C(CCCN1CCC(O)(c2ccc(Cl)cc2)CC1)c1ccc(F)cc1										Activity [25]: Active
CO/N=C(\CCN1CCN(c2ccccn2)CC1)c1ccc(F)c(Cl)c1	6.77	6.83	8.2 L/kg	42.9%	< 5.00	7.15	18.6%	3.8 L/kg	< 5.00	half-life [21]: 6.1 h; Activity [26]: 85%
